Data: ChEMBL document CHEMBL4270642, “Boronic ester-linked macrocyclic lipopeptides as serine protease inhibitors targeting Escherichia coli type I signal peptidase” (Eur J Med Chem, 2018)
≈ marks a conversion by molar mass, not a printed value.

Experiments:
Escherichia coli [1] = experiment: Antibacterial activity against Escherichia coli ATCC 25922 after 16 to 20 hrs by broth microdilution method; format: functional
Outline: (§1)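 Broth microdilution in cation-adjusted Mueller-Hinton II per EUCAST/CLSI; two-fold compound series 64 down to 0.25 µg/mL final. Inoculum from fresh colonies (non-selective agar, 18-24 h, 35 ± 2 °C), adjusted to 0.5 McFarland, diluted to about 5 × 10^5 CFU/mL final. Static incubation 16-20 h at 35 ± 2 °C; MIC read visually as complete growth inhibition against medium-only wells.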

Staphylococcus aureus = experiment: Antibacterial activity against Staphylococcus aureus ATCC 29213 after 16 to 20 hrs by broth microdilution method; format: functional; outline: as §1
Escherichia coli [2] = experiment: Antibacterial activity against tolC deficient Escherichia coli CH3130 after 16 to 20 hrs by broth microdilution method; format: functional; outline: as §1
[3] = biological target: Signal peptidase I (Escherichia coli K-12) (UniProt P00803); experiment: Inhibition of Escherichia coli type 1 signal peptidase lepB assessed as residual activity at 0.625 uM preincubated for 10 mins followed by Dabcyl-VGGTATAYGAFSRPGLE-(EDANS)-OH substrate addition measured after 2 hrs by FRET based assay (reference value: 100%)
Outline: (§2)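 EcLepB (about 50 nM estimated) preincubated 10 min with compound. Reaction started with Dabcyl/EDANS FRET peptide at 8 µM final (Km 20 µM). Fluorescence followed continuously at 535 nm, 22 °C, for 2 h. Cleavage rates plotted against inhibitor concentration; IC50 from non-linear regression of sigmoidal dose-response curves.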

[4] = biological target: Signal peptidase I (Escherichia coli K-12) (UniProt P00803); experiment: Inhibition of Escherichia coli type 1 signal peptidase lepB assessed as residual activity at 0.3125 uM preincubated for 10 mins followed by Dabcyl-VGGTATAYGAFSRPGLE-(EDANS)-OH substrate addition measured after 2 hrs by FRET based assay (reference value: 100%); outline: as §2
[5] = biological target: Signal peptidase I (Escherichia coli K-12) (UniProt P00803); experiment: Inhibition of Escherichia coli type 1 signal peptidase lepB assessed as residual activity at 0.0049 uM preincubated for 10 mins followed by Dabcyl-VGGTATAYGAFSRPGLE-(EDANS)-OH substrate addition measured after 2 hrs by FRET based assay (reference value: 100%); outline: as §2
Klebsiella pneumoniae = experiment: Antibacterial activity against Klebsiella pneumoniae ATCC 13883 after 16 to 20 hrs by broth microdilution method; format: functional; outline: as §1
[6] = biological target: Signal peptidase I (Escherichia coli K-12) (UniProt P00803); experiment: Inhibition of Escherichia coli type 1 signal peptidase lepB assessed as residual activity at 0.0006 uM preincubated for 10 mins followed by Dabcyl-VGGTATAYGAFSRPGLE-(EDANS)-OH substrate addition measured after 2 hrs by FRET based assay (reference value: 100%); outline: as §2
[7] = biological target: Signal peptidase I (Escherichia coli K-12) (UniProt P00803); experiment: Inhibition of Escherichia coli type 1 signal peptidase lepB assessed as residual activity at 0.0012 uM preincubated for 10 mins followed by Dabcyl-VGGTATAYGAFSRPGLE-(EDANS)-OH substrate addition measured after 2 hrs by FRET based assay (reference value: 100%); outline: as §2
[8] = biological target: Signal peptidase I (Escherichia coli K-12) (UniProt P00803); experiment: Inhibition of Escherichia coli type 1 signal peptidase lepB assessed as residual activity at 0.1563 uM preincubated for 10 mins followed by Dabcyl-VGGTATAYGAFSRPGLE-(EDANS)-OH substrate addition measured after 2 hrs by FRET based assay (reference value: 100%); outline: as §2
Pseudomonas aeruginosa [9] = experiment: Antibacterial activity against efflux defective Pseudomonas aeruginosa PAO750 after 16 to 20 hrs by broth microdilution method; format: functional; outline: as §1
HepG2 = experiment: Cytotoxicity against human HepG2 cells after 72 hrs by FMSA; format: cell-based; conditions: HepG2, 72 h
Outline: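 HepG2 (ATCC) grown in EMEM with 10% FBS, pen/strep, 2 mM L-glutamine, used up to 20 passages. Seeded at 1000 cells/well, cultured overnight, then dosed acoustically from DMSO stocks. Eight two-fold dilutions in duplicate from top 64 or 32 µM; 72 h at 37 °C, 5% CO2. Fluorescein diacetate hydrolysis read at ex 485/em 530 nm; IC50 by non-linear regression.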

[10] = biological target: Signal peptidase I (Escherichia coli K-12) (UniProt P00803); experiment: Inhibition of Escherichia coli type 1 signal peptidase lepB assessed as residual activity at 0.0195 uM preincubated for 10 mins followed by Dabcyl-VGGTATAYGAFSRPGLE-(EDANS)-OH substrate addition measured after 2 hrs by FRET based assay (reference value: 100%); outline: as §2
[11] = biological target: Signal peptidase I (Escherichia coli K-12) (UniProt P00803); experiment: Inhibition of Escherichia coli type 1 signal peptidase lepB assessed as residual activity at 1.25 uM preincubated for 10 mins followed by Dabcyl-VGGTATAYGAFSRPGLE-(EDANS)-OH substrate addition measured after 2 hrs by FRET based assay (reference value: 100%); outline: as §2
[12] = biological target: Signal peptidase I (Escherichia coli K-12) (UniProt P00803); experiment: Inhibition of Escherichia coli type 1 signal peptidase lepB assessed as residual activity at 10 uM preincubated for 10 mins followed by Dabcyl-VGGTATAYGAFSRPGLE-(EDANS)-OH substrate addition measured after 2 hrs by FRET based assay (reference value: 100%); outline: as §2
[13] = biological target: Signal peptidase I (Escherichia coli K-12) (UniProt P00803); experiment: Inhibition of Escherichia coli type 1 signal peptidase lepB assessed as residual activity at 0.0098 uM preincubated for 10 mins followed by Dabcyl-VGGTATAYGAFSRPGLE-(EDANS)-OH substrate addition measured after 2 hrs by FRET based assay (reference value: 100%); outline: as §2
Acinetobacter baumannii = experiment: Antibacterial activity against Acinetobacter baumannii ATCC 19606 after 16 to 20 hrs by broth microdilution method; format: functional; conditions: ATCC 19606 = CIP 70.34 = JCM 6841; outline: as §1
[14] = Hemolytic activity in human RBC at 100 uM after 45 mins by spectrophotometric method relative to control; format: ADME, cell-based, Erythrocyte; conditions: red blood cells (erythrocytes), read-out: Activity
Outline: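 Heparinized human blood; red cells washed three times in Tyrode buffer pH 7.4. Compound at 100 µM final with 1% DMSO and 50% RBC, shaken (250 rpm) 45 min at 37 °C. Cells pelleted (1000 × g, 10 min); supernatant haemoglobin at 540 nm. Percent lysis relative to buffer-only and 2% Triton X-100 controls.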

[15] = biological target: Signal peptidase I (Escherichia coli K-12) (UniProt P00803); experiment: Inhibition of Escherichia coli type 1 signal peptidase lepB assessed as residual activity at 0.0781 uM preincubated for 10 mins followed by Dabcyl-VGGTATAYGAFSRPGLE-(EDANS)-OH substrate addition measured after 2 hrs by FRET based assay (reference value: 100%); outline: as §2
Signal peptidase I = Signal peptidase I (Escherichia coli K-12, UniProt P00803); experiment: Inhibition of Escherichia coli type 1 signal peptidase lepB preincubated for 10 mins followed by Dabcyl-VGGTATAYGAFSRPGLE-(EDANS)-OH substrate addition measured after 2 hrs by FRET based assay; outline: as §2
[16] = biological target: Signal peptidase I (Escherichia coli K-12) (UniProt P00803); experiment: Inhibition of Escherichia coli type 1 signal peptidase lepB assessed as residual activity at 2.5 uM preincubated for 10 mins followed by Dabcyl-VGGTATAYGAFSRPGLE-(EDANS)-OH substrate addition measured after 2 hrs by FRET based assay (reference value: 100%); outline: as §2
Pseudomonas aeruginosa [17] = experiment: Antibacterial activity against Pseudomonas aeruginosa PAO1 after 16 to 20 hrs by broth microdilution method; format: functional; outline: as §1
[18] = biological target: Signal peptidase I (Escherichia coli K-12) (UniProt P00803); experiment: Inhibition of Escherichia coli type 1 signal peptidase lepB assessed as residual activity at 0.0024 uM preincubated for 10 mins followed by Dabcyl-VGGTATAYGAFSRPGLE-(EDANS)-OH substrate addition measured after 2 hrs by FRET based assay (reference value: 100%); outline: as §2
[19] = biological target: Signal peptidase I (Escherichia coli K-12) (UniProt P00803); experiment: Inhibition of Escherichia coli type 1 signal peptidase lepB assessed as residual activity at 0.0391 uM preincubated for 10 mins followed by Dabcyl-VGGTATAYGAFSRPGLE-(EDANS)-OH substrate addition measured after 2 hrs by FRET based assay (reference value: 100%); outline: as §2
Escherichia coli [20] = experiment: Antibacterial activity against Escherichia coli D22 CGSG 5163 harboring Ips mutant after 16 to 20 hrs by broth microdilution method; format: functional
Outline: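 Broth microdilution in cation-adjusted Mueller-Hinton II broth, following EUCAST and CLSI guidelines. Two-fold series at final concentrations 64 down to 0.25 µg/mL, with medium-only and growth controls. Inoculum from fresh colonies (18-24 h, 35 °C ± 2 °C) adjusted to 0.5 McFarland, final ≈5 × 10^5 CFU/mL. Plates incubated unshaken 16-20 h at 35 °C ± 2 °C. MIC read visually as complete inhibition of growth.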

[21] = biological target: Signal peptidase I (Escherichia coli K-12) (UniProt P00803); experiment: Inhibition of Escherichia coli type 1 signal peptidase lepB assessed as residual activity at 5 uM preincubated for 10 mins followed by Dabcyl-VGGTATAYGAFSRPGLE-(EDANS)-OH substrate addition measured after 2 hrs by FRET based assay (reference value: 100%); outline: as §2

Signal peptidase I (Escherichia coli K-12), sequence (P00803 whole entry): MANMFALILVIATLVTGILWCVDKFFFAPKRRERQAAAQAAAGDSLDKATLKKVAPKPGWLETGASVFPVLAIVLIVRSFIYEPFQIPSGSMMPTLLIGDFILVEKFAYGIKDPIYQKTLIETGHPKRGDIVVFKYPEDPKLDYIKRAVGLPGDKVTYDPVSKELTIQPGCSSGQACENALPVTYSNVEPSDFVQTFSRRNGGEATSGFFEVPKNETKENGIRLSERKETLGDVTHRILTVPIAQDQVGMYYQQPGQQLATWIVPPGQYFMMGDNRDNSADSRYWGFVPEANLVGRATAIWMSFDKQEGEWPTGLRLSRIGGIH
Signal peptidase I, sequence (P00803 whole entry): as above

Row | SMILES | MIC (Escherichia coli [1]) | MIC (Staphylococcus aureus) | MIC (Escherichia coli [2]) | Activity [3] | Activity [4] | Activity [5] | MIC (Klebsiella pneumoniae) | Activity [6] | Activity [7] | Activity [8] | MIC (Pseudomonas aeruginosa [9]) | IC50 (HepG2) | Activity [10] | Activity [11] | Activity [12] | Activity [13] | MIC (Acinetobacter baumannii) | hemolysis at 0.75 h, 100 µM [14] | Activity [15] | IC50 (Signal peptidase I) | also measured
1 | CCCCCCc1ccc(-c2ccc(C(=O)N[C@@H](CCCN)C(=O)N(C)[C@H](C(=O)N[C@@H](C)C(=O)N[C@H]3Cc4cn(nn4)CCCN4C[C@@H]5OB(O[C@@H]5C4)[C@H](C)NC3=O)[C@@H](C)O)cc2)cc1 | 64 µg/mL (≈ 71.2 µM) | 32 µg/mL (≈ 35.6 µM) | 16 µg/mL (≈ 17.8 µM) | 30.7% | 34.2% | 92.7% | 32 µg/mL (≈ 35.6 µM) | 95.8% | 95.3% | 40% | 64 µg/mL (≈ 71.2 µM) | 8.5 µM | 75.7% | 23.6% | 3.7% | 88.1% | 64 µg/mL (≈ 71.2 µM) | 9.6% | 52.1% | 0.098 µM | Activity [16]: 18.2%; MIC (Pseudomonas aeruginosa [17]): > 64 µg/mL; Activity [18]: 95.7%; Activity [19]: 69.9%; MIC (Escherichia coli [20]): 32 µg/mL (≈ 35.6 µM); Activity [21]: 8%
2 | CCCCCCc1ccc(-c2ccc(C(=O)N[C@@H](Cc3cnc[nH]3)C(=O)N[C@H](C(=O)N[C@@H](C)C(=O)N[C@H]3Cc4cn(nn4)CCCN4C[C@@H]5OB(O[C@@H]5C4)[C@H](C)NC3=O)[C@@H](C)O)cc2)cc1 | > 64 µg/mL | > 64 µg/mL | > 64 µg/mL | 34.2% | 39.7% | 90.8% | > 64 µg/mL | 94.5% | 94% | 52% | > 64 µg/mL | 5.4 µM | 81% | 34.1% | 20.8% | 91.4% | > 64 µg/mL | 4.1% | 66.2% | 0.107 µM | Activity [16]: 27.8%; MIC (Pseudomonas aeruginosa [17]): > 64 µg/mL; Activity [18]: 94.7%; Activity [19]: 76.7%; MIC (Escherichia coli [20]): 64 µg/mL (≈ 70.5 µM); Activity [21]: 25%
3 | CCCCCCc1ccc(-c2ccc(C(=O)N[C@@H](CCCNC(=N)N)C(=O)N[C@H](C(=O)N[C@@H](C)C(=O)N[C@H]3Cc4cn(nn4)CCCN4C[C@@H]5OB(O[C@@H]5C4)[C@H](C)NC3=O)[C@@H](C)O)cc2)cc1 | 16 µg/mL (≈ 17.3 µM) | 16 µg/mL (≈ 17.3 µM) | 4 µg/mL (≈ 4.32 µM) | 36% | 39.1% | 105% | 16 µg/mL (≈ 17.3 µM) | 108% | 106% | 41.7% | 32 µg/mL (≈ 34.5 µM) | 2.4 µM | 97.2% | 35.7% | 22.9% | 101% | 16 µg/mL (≈ 17.3 µM) | 21% | 46.5% | 0.041 µM | Activity [16]: 32.8%; MIC (Pseudomonas aeruginosa [17]): > 64 µg/mL; Activity [18]: 102%; Activity [19]: 76.8%; MIC (Escherichia coli [20]): 8 µg/mL (≈ 8.63 µM); Activity [21]: 27.7%
